Laboratory results published in ChEMBL document CHEMBL1165870, “Cytotoxicity of new alkylamino- and phenylamino-containing polyfluorinated derivatives of 1,4-naphthoquinone” (Eur J Med Chem, 2010).

Assays:
[1] = Cytotoxicity against mouse LMTK cells after 72 hrs by MTT assay; format: cell-based; conditions: L-M(TK-)
Salmonella typhimurium [2] = assay: Suppression in H2O2-iduced mutagenesity in Salmonella Typhimurium TA102 assessed as 100 to 50 % suppression of revertant formation by Ames assay; conditions: Salmonella enterica
MCF7 = assay: Cytotoxicity against human MCF7 cells after 72 hrs by MTT assay; format: functional, cell-based; conditions: MCF7, 72 h
Salmonella typhimurium [3] = assay: Suppression in H2O2-iduced mutagenesity in Salmonella Typhimurium TA102 assessed as 150 to 100 % suppression of revertant formation by Ames assay; conditions: Salmonella enterica
RPMI-8226 = assay: Cytotoxicity against human RPMI8226 cells after 72 hrs by MTT assay; format: functional, cell-based; conditions: RPMI-8226, 72 h
Salmonella typhimurium [4] = assay: Suppression in mutagenesity in Salmonella Typhimurium TA102 assessed as 100 to 50% suppression of revertant formation by Ames assay; conditions: Salmonella enterica
[5] = Cytotoxicity against mouse PMF after 72 hrs by MTT assay
Salmonella typhimurium [6] = assay: Suppression in mutagenesity in Salmonella Typhimurium TA102 assessed as 100 to 50% suppression of revertant formation at 50 ug/ml by Ames assay
[7] = Growth inhibition of mouse PMF at 25 ug/ml after 72 hrs by MTT assay; conditions: mouse PMF cells, read-out: GI
Summary of the method: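 PMF cells (about 2000 per well) seeded and held 24 h at 37 °C in IMDM or RPMI 1640 under 5% CO2, then exposed to compound.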

[8] = Growth inhibition of mouse LMTK cells at 173 uM after 72 hrs by MTT assay; format: cell-based

| Compound | IC50 [1] [µM] | IC50 (Salmonella typhimurium [2]) [µM] | IC50 (MCF7) [µM] | IC50 (Salmonella typhimurium [3]) [µM] | IC50 (RPMI-8226) [µM] | IC50 (Salmonella typhimurium [4]) [µM] | IC50 [5] [µM] | Activity (Salmonella typhimurium [6]) [%] | inhibition at 72 h, 25 ug/ml [7] [%] | growth inhibition (GI) [8] |
| --- | --- | --- | --- | --- | --- | --- | --- | --- | --- | --- |
| CC(C)(C)NC1=C(F)C(=O)c2c(F)c(F)c(F)c(F)c2C1=O | 6.3 | 6.9 | 2.5 | 1.4 | 3.5 | 12.2 | 3.1 |  |  |  |
| CCN(CC)C1=C(F)C(=O)c2c(F)c(F)c(F)c(F)c2C1=O | 62.7 | 2.7 | 4.1 | 0.86 | 6.9 | 18.5 | 28.2 |  |  |  |
| CCNC1=C(F)C(=O)c2c(F)c(F)c(F)c(F)c2C1=O | 11 | 1 | 8.6 | 0.094 | 2.4 | 0.69 | 30.9 |  |  |  |
| O=C1C(F)=C(Nc2ccccc2)C(=O)c2c(F)c(F)c(F)c(F)c21 | 11.8 | 0.15 | 2.4 | 0.089 | 2.4 | 0.59 | 7.4 |  |  |  |
| CC1=C(Nc2ccccc2)C(=O)c2c(F)c(F)c(F)c(F)c2C1=O | 104 | 21.8 | 13.4 | 0.75 | 22.4 | > 149 |  | 24 | 45 |  |
| CC1=C(SCCO)C(=O)c2c(F)c(F)c(F)c(F)c2C1=O |  | 0.44 | 173 |  | 14.8 | 0.81 |  |  |  | Not Active |
